In ChEMBL document CHEMBL4041489, “Meroterpenoids and Chalcone-Lignoids from the Roots of Mimosa diplotricha” (J Nat Prod, 2016) one finds IC50 and GI50 data, which are given here for 7 compounds.

A short description of test [1]: Inhibition of rat protein farnesyltransferase pretreated for 15 mins followed by dansyl-Gly-Cys-Val-Leu-Ser-OH substrate addition in presence of farnesyl pyrophosphate measured after 30 mins by fluorescence assay.
Test [2] has as its system HepG2. Kind of test: Antiproliferative activity against human HepG2 cells measured after 72 hrs by SRB assay. To be noted: HepG2, 72 h. It is filed as functional. In outline:
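HepG2 cells from BCRC grown in RPMI 1640 with 10% FBS, nonessential amino acids, penicillin/streptomycin at 37 °C, 5% CO2. Cells were seeded in 10% FBS medium, and a T0 plate was TCA-fixed at 24 h. Compound or DMSO was added for 72 h, then cells were fixed with 10% TCA and stained with 0.4% SRB. Absorbance read at 515 nm; % growth vs T0 and control gave GI50.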

Test [3] can be described thus: Inhibition of porcine brain protein farnesyltransferase using p21 ras protein as substrate in presence of [3H]FPP after 1 hr by liquid scintillation counting method. Details: species or system Sus scrofa.

One may read the IC50 as the concentration needed to halve the response being measured. Usually GI50 stands for the concentration at which growth is held to half of that of the control. A low value points to more potent growth inhibition. With `COC1=CC(=O)[C@@]2(c3cc(=O)c4ccc(O)cc4o3)[C@H](C[C@]3(C)[C@@H](C(=O)O)CC=C4[C@H]3CCCC4(C)C)C(C)=CC[C@H]2C1=O`, the half-inhibitory concentration (IC50) in test [1] came out at 47 µM. In test [2], this compound registered a GI50 of over 10 µM.
On the same counts, the results for `COC1=CC(=O)[C@@]2(c3cc(=O)c4c(O)cc(OC)cc4o3)[C@H](C[C@]3(C)[C@@H](C(=O)O)CC=C4[C@H]3CCCC4(C)C)C(C)=CC[C@H]2C1=O` are 5 µM and 8.6 µM.
With `COC1=CC(=O)[C@@]2(c3cc(=O)c4ccc(OC)cc4o3)[C@H](C[C@]3(C)[C@@H](C(=O)O)CC=C4[C@H]3CCCC4(C)C)C(C)=CC[C@H]2C1=O`, the IC50 in test [1] amounted to 7.5 µM. In test [2], the GI50 is over 10 µM.
With `COC1=CC(=O)[C@@]2(c3cc(=O)c4ccc(O)cc4o3)[C@H](CC=C(C)[C@@H]2C[C@]2(C)[C@@H](C(=O)O)CC=C3[C@H]2CCCC3(C)C)C1=O`, the IC50 in test [1] came out at 27.9 µM. Also, the GI50 in test [2] is over 10 µM.
In the case of `COC1=CC(=O)[C@@]2(c3cc(=O)c4c(O)cc(O)cc4o3)[C@H](CC=C(C)[C@@H]2C[C@]2(C)[C@@H](C(=O)O)CC=C3[C@H]2CCCC3(C)C)C1=O`, the IC50 in test [1] stood at 5.1 µM. Also, the GI50 in test [2] is over 10 µM.
In the case of `CSCC[C@H](NC(=O)c1ccc(NC(=O)[C@@H](N)CS)cc1)C(=O)O`, the values for the IC50 in test [1] and in test [3] were 0.1 µM and 50 to 75 nM, respectively.
Turning to `COC1=CC(=O)[C@@]2(c3cc(=O)c4c(O)cc(O)cc4o3)[C@H](C[C@]3(C)[C@@H](C(=O)O)CC=C4[C@H]3CCCC4(C)C)C(C)=CC[C@H]2C1=O`, in test [1], the IC50 was found to be 8.5 µM. The same compound came in with a GI50 in test [2] of over 10 µM.
